Data published in ChEMBL document CHEMBL1125330, “N-substituted pyrazino[2,3-c][1,2,6]thiadiazine 2,2-dioxides. A new class of diuretics” (J Med Chem, 1992).

How the values were obtained:
Rattus norvegicus [1] = assay: Mean Chlorine excretion in rats when compound administered at 0 mg/kg po and vehicle dosed at 0 umol/kg; type: ADME, organism-based; parameters: dose 0 mg/kg, route oral; settings: in vivo
Rattus norvegicus [2] = assay: Mean potassium excretion in rats when compound administered at 20 mg/kg po and vehicle dosed at 74.26 umol/kg; type: ADME, organism-based; parameters: dose 20 mg/kg, route oral; settings: in vivo
Method in brief: (§1)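 Male Sprague-Dawley rats (HC/CFY, 175-200 g), no food or water for 18 h before and during the test. Single gavage dose (2.5-160 mg/kg; vehicle 1% carboxymethyl cellulose/0.1% Tween 80, 0.5 mL/100 g bw), then distilled water 2.5 mL/100 g bw po. Individual metabolic cages, 6 h urine. K+ by flame photometry, Cl- colorimetric, as mequiv/6 h/kg bw; unpaired Student t-test vs control.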

Rattus norvegicus [3] = assay: Mean potassium excretion in rats when compound administered at 40 mg/kg po and vehicle dosed at 148.52 umol/kg; type: ADME, organism-based; parameters: dose 40 mg/kg, route oral; settings: in vivo; method in brief: as §1
Rattus norvegicus [4] = assay: Mean potassium excretion in rats when compound administered at 5 mg/kg po and vehicle dosed at 18.56 umol/kg; type: ADME, organism-based; parameters: dose 5 mg/kg, route oral; settings: in vivo
Method in brief: (§2)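 Male Sprague-Dawley rats (HC/CFY, 175-200 g) fasted and water-deprived 18 h before and during the test. Dosed by gavage at 2.5-160 mg/kg in 1% carboxymethyl cellulose/0.1% Tween 80, 0.5 mL/100 g bw. Immediately hydrated with water (2.5 mL/100 g bw, po). Urine collected 6 h in metabolic cages; Na+ and K+ by flame photometry; mean mequiv/6 h/kg bw; nonpaired Student t-test.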

Rattus norvegicus [5] = assay: Mean potassium excretion in rats when compound administered at 80 mg/kg po and vehicle dosed at 297.03 umol/kg; type: ADME, organism-based; parameters: dose 80 mg/kg, route oral; settings: in vivo; method in brief: as §2
Rattus norvegicus [6] = assay: Urinary sodium 3h after the compound was administered 100 mg/kg po in rat; type: ADME, organism-based, Urine; parameters: dose 100 mg/kg, route oral; settings: in vivo
Method in brief: (§3)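 Onset and duration study in fasted, water-loaded male Sprague-Dawley rats housed two per metabolic cage, six pairs per group. Single oral dose given, then water 2.5 mL/100 g po. Urine volume and sodium (flame photometry) measured over 0-1, 1-2, 2-3, 3-4 and 4-6 h intervals. Mean values compared with vehicle by Student t-test.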

Rattus norvegicus [7] = assay: Urinary sodium 4 hr after the compound was administered 100 mg/kg po in rat; type: ADME, organism-based, Urine; parameters: dose 100 mg/kg, route oral; settings: in vivo; method in brief: as §3
Rattus norvegicus [8] = assay: Urinary sodium 6 hr after the compound was administered 100 mg/kg po in rat; type: ADME, organism-based, Urine; parameters: dose 100 mg/kg, route oral; settings: in vivo; method in brief: as §3
Rattus norvegicus [9] = assay: Mean potassium excretion in rats when compound administered at 0 mg/kg po and vehicle dosed at 0 umol/kg; type: ADME, organism-based; parameters: dose 0 mg/kg, route oral; settings: in vivo; method in brief: as §1
Rattus norvegicus [10] = assay: Mean sodium excretion in rats when compound administered at 0 mg/kg po and vehicle dosed at 0 umol/kg; type: ADME, organism-based; parameters: dose 0 mg/kg, route oral; settings: in vivo; method in brief: as §2
Rattus norvegicus [11] = assay: Mean sodium excretion in rats when compound administered at 160 mg/kg po and vehicle dosed at 594.07 umol/kg; type: ADME, organism-based; parameters: dose 160 mg/kg, route oral; settings: in vivo; method in brief: as §2
Rattus norvegicus [12] = assay: Mean sodium excretion in rats when compound administered at 2.5 mg/kg po and vehicle dosed at 9.28 umol/kg; type: ADME, organism-based; parameters: dose 2.5 mg/kg, route oral; settings: in vivo; method in brief: as §2
Rattus norvegicus [13] = assay: Mean sodium excretion in rats when compound administered at 20 mg/kg po and vehicle dosed at 74.26 umol/kg; type: ADME, organism-based; parameters: dose 20 mg/kg, route oral; settings: in vivo; method in brief: as §2
Rattus norvegicus [14] = assay: Mean sodium excretion in rats when compound administered at 5 mg/kg po and vehicle dosed at 18.56 umol/kg; type: ADME, organism-based; parameters: dose 5 mg/kg, route oral; settings: in vivo; method in brief: as §2
Rattus norvegicus [15] = assay: Mean sodium excretion in rats when compound administered at 80 mg/kg po and vehicle dosed at 297.03 umol/kg; type: ADME, organism-based; parameters: dose 80 mg/kg, route oral; settings: in vivo; method in brief: as §2
Rattus norvegicus [16] = assay: Urinary sodium 1 hr after the compound was administered 100 mg/kg po in rat; type: ADME, organism-based, Urine; parameters: dose 100 mg/kg, route oral; settings: in vivo; method in brief: as §3
Rattus norvegicus [17] = assay: Mean potassium excretion in rats when compound administered at 2.5 mg/kg po and vehicle dosed at 9.28 umol/kg; type: ADME, organism-based; parameters: dose 2.5 mg/kg, route oral; settings: in vivo; method in brief: as §1
Rattus norvegicus [18] = assay: Volume of urine 1 hr after the compound was administered 100 mg/kg po in rat; type: ADME, organism-based; parameters: dose 100 mg/kg, route oral; settings: in vivo
Method in brief: (§4)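 Onset/duration protocol: male Sprague-Dawley rats (HC/CFY, 175-200 g), food and water withdrawn for 18 h before and during the test. Single gavage dose in 1% carboxymethyl cellulose/0.1% Tween 80 (0.5 mL/100 g bw), then distilled water load (2.5 mL/100 g bw po). Two rats per metabolic cage, six pairs per group. Urine collected at 0-1, 1-2, 2-3, 3-4 and 4-6 h; Na+ by flame photometry. Vehicle controls; nonpaired Student t-test.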

Rattus norvegicus [19] = assay: Volume of urine 2 hr after the compound was administered 100 mg/kg po in rat; type: ADME, organism-based; parameters: dose 100 mg/kg, route oral; settings: in vivo; method in brief: as §4
Rattus norvegicus [20] = assay: Volume of urine 3h after the compound was administered 100 mg/kg po in rat; type: ADME, organism-based; parameters: dose 100 mg/kg, route oral; settings: in vivo; method in brief: as §4
Rattus norvegicus [21] = assay: Volume of urine 4 hr after the compound was administered 100 mg/kg po in rat; type: ADME, organism-based; parameters: dose 100 mg/kg, route oral; settings: in vivo; method in brief: as §4
Rattus norvegicus [22] = assay: Mean Chlorine excretion in rats when compound administered at 160 mg/kg po and vehicle dosed at 594.07 umol/kg; type: ADME, organism-based; parameters: dose 160 mg/kg, route oral; settings: in vivo; method in brief: as §1
Rattus norvegicus [23] = assay: Mean Chlorine excretion in rats when compound administered at 2.5 mg/kg po and vehicle dosed at 9.28 umol/kg; type: ADME, organism-based; parameters: dose 2.5 mg/kg, route oral; settings: in vivo; method in brief: as §1
Rattus norvegicus [24] = assay: Mean Chlorine excretion in rats when compound administered at 20 mg/kg po and vehicle dosed at 74.26 umol/kg; type: ADME, organism-based; parameters: dose 20 mg/kg, route oral; settings: in vivo; method in brief: as §1
Rattus norvegicus [25] = assay: Mean Chlorine excretion in rats when compound administered at 40 mg/kg po and vehicle dosed at 148.52 umol/kg; type: ADME, organism-based; parameters: dose 40 mg/kg, route oral; settings: in vivo; method in brief: as §1
Rattus norvegicus [26] = assay: Mean urinary output in rats when compound administered at 0 mg/kg po and vehicle dosed at 0 umol/kg; type: ADME, organism-based, Urine; parameters: dose 0 mg/kg, route oral; settings: in vivo
Method in brief: (§5)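 Water-loaded male Sprague-Dawley rats (HC/CFY, 175-200 g) fasted and without water for 18 h. Oral gavage of 2.5-160 mg/kg in 1% CMC with 0.1% Tween 80, then distilled water 2.5 mL/100 g po. Urine collected 6 h in metabolic cages, mean output in mL/6 h/kg bw. Unpaired Student t-test against vehicle; dose-response by linear regression.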

Rattus norvegicus [27] = assay: Mean urinary output in rats when compound administered at 160 mg/kg po and vehicle dosed at 594.07 umol/kg; type: ADME, organism-based, Urine; parameters: dose 160 mg/kg, route oral; settings: in vivo; method in brief: as §5
Rattus norvegicus [28] = assay: Mean urinary output in rats when compound administered at 2.5 mg/kg po and vehicle dosed at 9.28 umol/kg; type: ADME, organism-based, Urine; parameters: dose 2.5 mg/kg, route oral; settings: in vivo; method in brief: as §5
Rattus norvegicus [29] = assay: Mean urinary output in rats when compound administered at 80 mg/kg po and vehicle dosed at 297.03 umol/kg; type: ADME, organism-based, Urine; parameters: dose 80 mg/kg, route oral; settings: in vivo; method in brief: as §5
Rattus norvegicus [30] = assay: Dose required to produce an excretion of 2 mequiv of Na+/kg bw/6h vs control groups; type: functional
Method in brief: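 Male Sprague-Dawley rats (HC/CFY, 175-200 g), fasted and water-deprived 18 h before and during the test. Compound dosed by gavage in 1% carboxymethyl cellulose/0.1% Tween 80, then water load 2.5 mL/100 g bw po. Urine collected 6 h in metabolic cages; Na+ by flame photometry. Effective doses vs vehicle controls derived by linear regression of dose-response data.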

Rattus norvegicus [31] = assay: Post dosing time interval of maximum activity; type: functional
Method in brief: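 Interval of peak activity taken from timed urine collections (0-1, 1-2, 2-3, 3-4, 4-6 h) after a single oral dose in water-loaded fasted rats, […]. Urine volume and Na+ excretion followed over time.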

[32] = Ratio of Na+ to K+ excretion at dose; type: ADME
Method in brief: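 Water-loaded fasted male Sprague-Dawley rats dosed orally in CMC/Tween 80 vehicle and hydrated with water 2.5 mL/100 g. Na+ and K+ in urine pooled over 6 h measured by flame photometry. Na+/K+ excretion ratio computed for each dose; Student t-test against control.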

Rattus norvegicus [33] = assay: Mean potassium excretion in rats when compound administered at 10 mg/kg po and vehicle dosed at 37.13 umol/kg; type: ADME, organism-based; parameters: dose 10 mg/kg, route oral; settings: in vivo; method in brief: as §1
Rattus norvegicus [34] = organism: Rattus norvegicus; assay: Mean sodium excretion in rats (Control/Drug treatment value); value 0.35/2.88; type: ADME, organism-based; settings: in vivo

In the case of `CCc1nc2c(nc1C)C(N)=NS(=O)(=O)N2CC`, the Cl- (Rattus norvegicus [1]) is reported as 1.02 m equiv 6hr-1 kg-1 (body weight)-1, the K (Rattus norvegicus [2]) is reported as 0.63 m equiv 6hr-1 kg-1 (body weight)-1 and the K (Rattus norvegicus [3]) is reported as 1.25 m equiv 6hr-1 kg-1 (body weight)-1. The K (Rattus norvegicus [4]) was 0.52 m equiv 6hr-1 kg-1 (body weight)-1, the K (Rattus norvegicus [5]) was 2.06 m equiv 6hr-1 kg-1 (body weight)-1 and the “Urinary Na+” value (Rattus norvegicus [6]) was 0.56 m equiv. The “Urinary Na+” value (Rattus norvegicus [7]) was 0.27 m equiv, the “Urinary Na+” value (Rattus norvegicus [8]) was 0.16 m equiv and the K (Rattus norvegicus [9]) was 0.49 m equiv 6hr-1 kg-1 (body weight)-1. For the same compound, the Na (Rattus norvegicus [10]) was 0.43 m equiv 6hr-1 kg-1 (body weight)-1, the Na (Rattus norvegicus [11]) was 6.14 m equiv 6hr-1 kg-1 (body weight)-1 and the Na (Rattus norvegicus [12]) was 0.45 m equiv 6hr-1 kg-1 (body weight)-1. For the same compound, the Na (Rattus norvegicus [13]) was 1.7 m equiv 6hr-1 kg-1 (body weight)-1, the Na (Rattus norvegicus [14]) was 0.8 m equiv 6hr-1 kg-1 (body weight)-1 and the Na (Rattus norvegicus [15]) was 5.1 m equiv 6hr-1 kg-1 (body weight)-1. The “Urinary Na+” value (Rattus norvegicus [16]) was 0.15 m equiv, the K (Rattus norvegicus [17]) was 0.46 m equiv 6hr-1 kg-1 (body weight)-1 and the Urine volume (Rattus norvegicus [18]) was 1.84 mL. It also gave a Urine volume (Rattus norvegicus [19]) of 8.7 mL, a Urine volume (Rattus norvegicus [20]) of 5.52 mL and a Urine volume (Rattus norvegicus [21]) of 2.71 mL. For the same compound, the Cl- (Rattus norvegicus [22]) was 9.28 m equiv 6hr-1 kg-1 (body weight)-1, the Cl- (Rattus norvegicus [23]) was 1.21 m equiv 6hr-1 kg-1 (body weight)-1 and the Cl- (Rattus norvegicus [24]) was 3.99 m equiv 6hr-1 kg-1 (body weight)-1. For the same compound, the Cl- (Rattus norvegicus [25]) was 6.37 m equiv 6hr-1 kg-1 (body weight)-1, the V (Rattus norvegicus [26]) was 21.96 ml 6hr-1 (kg of body weight)-1 and the V (Rattus norvegicus [27]) was 74.26 ml 6hr-1 (kg of body weight)-1. The V (Rattus norvegicus [28]) was 20.52 ml 6hr-1 (kg of body weight)-1, the V (Rattus norvegicus [29]) was 62.99 ml 6hr-1 (kg of body weight)-1 and the ED2 (Rattus norvegicus [30]) was 14.62 mg/kg. The Time (Rattus norvegicus [31]) was 2 h, the Ratio [32] was 2.43 [middle of 8 runs] and the K (Rattus norvegicus [33]) was 0.72 m equiv 6hr-1 kg-1 (body weight)-1. For the same compound, the Na (Rattus norvegicus [34]) was 8.2.
